Measurements collected from several papers.
Protocols differ between the studies behind these lines.
Target: 3-phosphoinositide-dependent protein kinase 1 (PDPK1, Homo sapiens, UniProt O15530)
One construct used (O15530 1-556): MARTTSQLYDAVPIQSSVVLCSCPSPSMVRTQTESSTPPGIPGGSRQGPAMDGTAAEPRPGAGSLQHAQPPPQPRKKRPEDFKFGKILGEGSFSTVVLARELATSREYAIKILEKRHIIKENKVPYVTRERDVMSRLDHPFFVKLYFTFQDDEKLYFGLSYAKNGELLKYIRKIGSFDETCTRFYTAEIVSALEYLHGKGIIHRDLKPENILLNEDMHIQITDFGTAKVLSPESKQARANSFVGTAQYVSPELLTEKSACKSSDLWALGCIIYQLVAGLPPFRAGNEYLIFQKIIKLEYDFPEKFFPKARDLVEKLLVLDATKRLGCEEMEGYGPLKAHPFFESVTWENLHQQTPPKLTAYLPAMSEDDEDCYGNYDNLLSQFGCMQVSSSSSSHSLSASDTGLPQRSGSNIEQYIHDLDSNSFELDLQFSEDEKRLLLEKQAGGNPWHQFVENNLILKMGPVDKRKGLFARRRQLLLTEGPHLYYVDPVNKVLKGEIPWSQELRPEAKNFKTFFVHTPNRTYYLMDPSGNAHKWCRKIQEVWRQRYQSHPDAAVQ

Structure (SMILES)	observed	mode	method	concentration	quantity	result
COc1cc(Cl)c(C(=O)N[C@@H](CN[C@H]2CC[C@@H](N)CC2)Cc2ccc(C#N)cc2)cc1-c1ccc(CN[C@H](C)c2ccc(C)cc2)o1	enzyme activity	inhibitor		1 µM	remaining activity	73%
COc1cc(Nc2cnc(C#N)c(O[C@H](C)CN(C)C)n2)ncc1-c1cnn(C)c1	enzyme activity	inhibitor	radiometric	1 µM	remaining activity	76%
COCCOc1nc(-c2ccc(Cl)nc2)nc2c1CN(C(=O)c1ncn3ccccc13)CC2	cell-free assay		competition with immobilised ligand	0.1 µM	remaining binding	90%
CC(C)(C)c1nc2c(s1)c1nc(N)ncc1c1ccc(NS(=O)(=O)c3c(F)cccc3F)c(F)c12	enzyme activity	inhibitor	radiometric	1 µM	remaining activity	82%
O=C1Nc2ccc(Cl)cc2C1=Cc1cc(Cl)c(O)c(Cl)c1	cell-free assay			0.5 µM	remaining signal	103%
O=C(N[C@H]1CCCCC/C=C\C2C[C@@]2(C(=O)O)NC(=O)[C@@H]2C[C@@H](Oc3ccncc3)CN2C1=O)OC1CCCC1 (stereo partly shown)	binding		competition with immobilised ligand	1 µM	remaining binding	92%
CCN(CC)CCNC(=O)c1c(C)[nH]c(/C=C2\C(=O)Nc3ccc(F)cc32)c1C	cell-free assay			0.5 µM	remaining signal	81.6%
CCN(CC)c1ccc(C2=NNC(=O)CC2C)cc1[N+](=O)[O-] (stereo not shown)	enzyme activity	inhibitor		10 µM	remaining activity	116%
CNC(=O)c1ccc(Nc2ncc(C(F)(F)F)c(NCc3nccnc3N(C)S(C)(=O)=O)n2)cc1	cell-free assay		competition with immobilised ligand	0.1 µM	remaining binding	81%
Cc1ccc(NC(=O)c2ccc(C)c(C(F)(F)F)c2)cc1C#Cc1nn(C2CCC(O)CC2)c2ncnc(N)c12 (stereo not shown)	cell-free assay			10 µM	remaining signal	113%
CS(=O)(=O)CCNCc1ccc(-c2ccc3ncnc(Nc4ccc(OCc5cccc(F)c5)c(Cl)c4)c3c2)o1	cell-free assay			0.5 µM	remaining signal	86.4%
CC(=O)C1=C(C)N(c2cccc(C(F)(F)F)c2)C(=O)N[C@@H]1c1ccc(C#N)nc1	cell-free assay		competition with immobilised ligand	1 µM	remaining binding	93.4%
O=C1NC(=O)c2cc(Nc3ccc(F)cc3)c(Nc3ccc(F)cc3)cc21	cell-free assay			0.5 µM	remaining signal	102%
O=C(O)[C@@H]1[C@@H](Cn2nnc3ccccc3c2=O)CC[C@H]1C(=O)c1ccc(OCCC2CCOCC2)cc1	cell-free assay		competition with immobilised ligand	1 µM	remaining binding	80%
Cc1sc(C(=O)NC2COC2)cc1-n1cc(NC(=O)Nc2c(F)cccc2Cl)cn1	enzyme activity	inhibitor		10 µM	remaining activity	99.2%
CC(C)(C)C(=O)c1sc(NC2CCCCC2)nc1N	enzyme activity	inhibitor		10 µM	remaining activity	108%
O=Nc1c(-c2c(O)[nH]c3ccccc23)[nH]c2ccccc12	cell-free assay			0.5 µM	remaining signal	93%
CCCCN(CCCC)C(=O)CN1C[C@H](c2cc(OC)c3c(c2)OCO3)[C@@H](C(=O)O)[C@@H]1CC(C)(C)CCC	cell-free assay		competition with immobilised ligand	1 µM	remaining binding	100%
Cc1ccc(C(=O)NCc2ccsc2)cc1C#Cc1cn(C(C)C)c2ncnc(N)c12	enzyme activity	inhibitor		1 µM	activity vs control	98%
CNC(=O)Nc1ccc2c(c1)[C@@]1(CC2)OC(=O)N(CC(=O)N(Cc2ccc(F)cc2)[C@@H](C)C(F)(F)F)C1=O	cell-free assay		competition with immobilised ligand	1 µM	remaining binding	85%
Nc1nc(Nc2ccccc2)sc1C(=O)c1c(F)cccc1F	enzyme activity	inhibitor		10 µM	remaining activity	65%
COc1cc(/C=C/C(=O)CC(=O)/C=C/c2ccc(O)c(OC)c2)ccc1O	enzyme activity	inhibitor		1 µM	activity vs control	90%
Cc1cc(NC(=O)c2cccc3cc(-c4cccc5[nH]nc(N)c45)ccc23)ccc1F	enzyme activity	inhibitor		0.1 µM	activity vs control	101%
Oc1cccc(-c2nc(N3CCOCC3)c3oc4ncccc4c3n2)c1	enzyme activity	inhibitor		10 µM	remaining activity	107%
Cc1ccc(C(=O)Nc2ccc(CN3CCN(C)CC3)c(C(F)(F)F)c2)cc1C#Cc1cnc2cccnn12	enzyme activity	inhibitor		23.5 nM	remaining activity	94%
